Source: ChEMBL document CHEMBL1649125, “Efficacy of the novel diamidine compound 2,5-Bis(4-amidinophenyl)- furan-bis-O-Methlylamidoxime (Pafuramidine, DB289) against Trypanosoma brucei rhodesiense infection in vervet monkeys after oral administration” (2009)
The source made the active and inactive calls. The rule behind the calls is not given here.

How the values were obtained:
[1] = test system: Trypanosoma brucei rhodesiense; assay: Antitrypanosomal activity against Trypanosoma brucei rhodesiense infected in vervet monkey assessed as body weight change at 3 mg/kg, po administered on day 7 post infection for 5 days; format: functional
In short: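 Body weight change is given as percent of the mean preinfection weight (n=3 per group). It was recorded at day 0 p.t., day 28 p.t. and end point. Oral gavage was once daily: 5 days from day 7 p.i., or 10 days from day 28 p.i.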

[2] = test system: Trypanosoma brucei rhodesiense; assay: Antitrypanosomal activity against Trypanosoma brucei rhodesiense infected in vervet monkey 463 assessed as time to detect CSF parasitosis at 1 mg/kg, po administered on day 7 post infection for 5 days measured after 7 to 14 days; format: functional, organism-based; design: dose 1 mg/kg
In short: (§1)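 Trypanosomes and white cells in free-flowing CSF were counted by hemocytometer. Negative CSF was centrifuged and re-examined. Samples still negative were inoculated at 0.2 ml intraperitoneally into two mice each. Drug was given once daily by oral gavage: 5 days from day 7 p.i., or 10 days from day 28 p.i.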

[3] = test system: Trypanosoma brucei rhodesiense; assay: Antitrypanosomal activity against Trypanosoma brucei rhodesiense infected in vervet monkey 484 assessed as time to detect CSF parasitosis at 1 mg/kg, po administered on day 7 post infection for 5 days measured after 14 to 21 days by microscopy; format: functional; in short: as §1
[4] = test system: Trypanosoma brucei rhodesiense; assay: Antitrypanosomal activity against Trypanosoma brucei rhodesiense infected in vervet monkey 482 assessed as time to detect parasitemia at 3 mg/kg, po administered on day 7 post infection for 5 days; format: functional
In short: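 Parasitemia was monitored from 3 days p.i. in ear-prick or inguinal venous blood. Methods were wet-film microscopy (detection limit 10^5 trypanosomes/ml) and hematocrit centrifugation technique (detection limit 10^3 trypanosomes/ml). Drug was given once daily by oral gavage: 5 days from day 7 p.i., or 10 days from day 28 p.i.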

[5] = test system: Trypanosoma brucei rhodesiense; assay: Antitrypanosomal activity against Trypanosoma brucei rhodesiense infected in vervet monkey 411 assessed as cure from infection at 3 mg/kg, po administered on day 7 post infection for 5 days; format: functional, organism-based; design: dose 3 mg/kg
In short: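 Vervet monkeys (n=3 per group), infected with T. b. rhodesiense KETRI 2537. Dosed by oral gavage with a suspension once daily for 5 consecutive days from day 7 p.i. Cure meant no trypanosomes over 180 days p.t. in blood (wet film, HCT) or CSF (hemocytometer, centrifugation), with mouse subinoculation of negative samples.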

[6] = test system: Trypanosoma brucei rhodesiense; assay: Antitrypanosomal activity against Trypanosoma brucei rhodesiense infected in vervet monkey 490 assessed as time to detect CSF parasitosis at 10 mg/kg, po administered on day 28 post infection for 10 days measured after 14 to 21 days by microscopy; format: functional; in short: as §1
[7] = test system: Trypanosoma brucei rhodesiense; assay: Antitrypanosomal activity against Trypanosoma brucei rhodesiense infected in vervet monkey 501 assessed as time to detect CSF parasitosis at 10 mg/kg, po administered on day 28 post infection for 10 days measured after 7 to 14 days; format: functional, organism-based; design: dose 10 mg/kg; in short: as §1

## CONC(=N)c1ccc(-c2ccc(-c3ccc(C(=N)NOC)cc3)o2)cc1 [PAFURAMIDINE]
[1]
  Activity: -5%
[2]
  Time: inactive
[3]
  Time: 14 days
[4]
  Time: 55 days
[5]
  Time: Active
[6]
  Time: 42 days
[7]
  Time: inactive
